ChEMBL document CHEMBL2346664, “Synthesis, characterization and in vitro anticancer evaluation of novel 1,2,4-triazolin-3-one derivatives” (2013)

Tests used:
Format in all cases: functional
SN12C [1] = assay: Growth inhibition of human SN12C cells assessed as cell growth at 10 '-5 M after 48 hrs by sulforhodamine B assay; details: read-out: Activity
HOP-92 [2] = assay: Growth inhibition of human HOP92 cells assessed as cell growth at 10 '-4 M after 48 hrs by sulforhodamine B assay; details: HOP-92, 48 h, read-out: Activity
HL-60(TB) [3] = assay: Growth inhibition of human HL-60(TB) cells assessed as cell growth at 10 '-6 M after 48 hrs by sulforhodamine B assay; details: HL-60, 48 h, read-out: Activity
How it was run: (§1)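 Five-dose NCI protocol with final concentrations of 0.01–100 µM and drug diluted from a DMSO stock (400× the top concentration) in medium with gentamicin. Cells were pre-incubated 24 h, then exposed 48 h at 37 °C. Suspension cells were fixed with 16% final TCA, SRB-stained and read at 515 nm. Percentage growth at each level was [(Ti−Tz)/(C−Tz)]×100, or [(Ti−Tz)/Tz]×100 when Ti < Tz.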

OVCAR-5 = assay: Growth inhibition of human OVCAR5 cells assessed as cell growth at 10 '-7 M after 48 hrs by sulforhodamine B assay; details: OVCAR-5, 48 h, read-out: Activity
T47D = assay: Growth inhibition of human T47D cells assessed as cell growth at 10 '-7 M after 48 hrs by sulforhodamine B assay; details: read-out: Activity
IGROV-1 = assay: Growth inhibition of human IGROV1 cells assessed as cell growth at 10 '-5 M after 48 hrs by sulforhodamine B assay; details: IGROV-1, 48 h, read-out: Activity
NCI-H23 = assay: Growth inhibition of human NCI-H23 cells assessed as cell growth at 10 '-7 M after 48 hrs by sulforhodamine B assay; details: NCI-H23, 48 h, read-out: Activity
MDA-MB-231 = assay: Growth inhibition of human MDA-MB-231 cells assessed as cell growth at 10 '-7 M after 48 hrs by sulforhodamine B assay; details: MDA-MB-231, 48 h, read-out: Activity
HCT-15 [4] = assay: Growth inhibition of human HCT15 cells assessed as growth inhibition at 10 uM after 48 hrs by sulforhodamine B assay; details: HCT-15, 48 h, read-out: GI
HCT-15 [5] = assay: Growth inhibition of human HCT15 cells assessed as cell growth at 10 '-6 M after 48 hrs by sulforhodamine B assay; details: HCT-15, 48 h, read-out: Activity
CAKI-1 = assay: Growth inhibition of human CAKI-1 cells assessed as cell growth at 10 '-5 M after 48 hrs by sulforhodamine B assay; details: CAKI-1, 48 h, read-out: Activity
How it was run: (§2)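 Percent growth at each of the five concentrations of the 48 h continuous-exposure NCI SRB screen. Drug stocks were in DMSO at 400× the top final concentration and diluted in medium with gentamicin. Growth was calculated as [(Ti-Tz)/(C-Tz)]×100 when Ti ≥ Tz, or [(Ti-Tz)/Tz]×100 when Ti < Tz. Tz plates were fixed at drug addition; untreated wells served as control. Absorbance was read at 515 nm.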

COLO 205 = assay: Growth inhibition of human COLO205 cells assessed as cell growth at 10 '-5 M after 48 hrs by sulforhodamine B assay; details: COLO 205, 48 h, read-out: Activity
How it was run: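 In the same five-dose SRB screen (48 h, 37 °C, 5% CO2), percentage growth was computed at each concentration from time-zero (Tz), control (C) and treated (Ti) absorbances. The formula was [(Ti−Tz)/(C−Tz)]×100 when Ti ≥ Tz, or [(Ti−Tz)/Tz]×100 when Ti < Tz.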

SNB-75 = assay: Growth inhibition of human SNB75 cells after 48 hrs by sulforhodamine B assay; details: SNB-75, 48 h, read-out: LD50 (the source's name)
[6] = Growth inhibition of human Hs 578T cells after 48 hrs by sulforhodamine B assay
How it was run: (§3)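 NCI 60-cell-line five-dose screen. Cells were plated at 5,000–40,000/well by doubling time and grown 24 h at 37 °C, 5% CO2. Time-zero plates were TCA-fixed. Drug from DMSO stock was tested at 0.01, 0.1, 1, 10 and 100 µM final for 48 h continuous exposure. Read-out was SRB at 515 nm. GI50 is the concentration giving 50% reduction in net protein increase versus untreated control.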

HCT-15 [7] = assay: Growth inhibition of human HCT15 cells assessed as cell growth at 10 '-4 M after 48 hrs by sulforhodamine B assay; details: HCT-15, 48 h, read-out: Activity
SK-MEL-2 = assay: Growth inhibition of human SK-MEL-2 cells assessed as growth inhibition at 10 uM after 48 hrs by sulforhodamine B assay; details: SK-MEL-2, 48 h, read-out: GI
KM12 = assay: Growth inhibition of human KM12 cells assessed as growth inhibition at 10 uM after 48 hrs by sulforhodamine B assay; details: KM12, 48 h, read-out: GI
A549 = assay: Growth inhibition of human A549 cells after 48 hrs by sulforhodamine B assay; details: A549, 48 h
How it was run: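 NCI 60-cell-line five-dose screen at 0.01, 0.1, 1, 10 and 100 µM final. Cells were plated at 5,000–40,000/well and grown 24 h at 37 °C, 5% CO2, then exposed to drug continuously for 48 h. Adherent cells were fixed with cold TCA (10% final) and stained with SRB; absorbance read at 515 nm. GI50 is the concentration where [(Ti-Tz)/(C-Tz)]×100 = 50, with Tz plates fixed at drug addition.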

[8] = Growth inhibition of human NCI-ADR-RES cells assessed as cell growth at 10 '-6 M after 48 hrs by sulforhodamine B assay; details: read-out: Activity
SN12C [9] = assay: Growth inhibition of human SN12C cells assessed as cell growth at 10 '-8 M after 48 hrs by sulforhodamine B assay; details: read-out: Activity
HL-60(TB) [10] = assay: Growth inhibition of human HL-60(TB) cells assessed as cell growth at 10 '-7 M after 48 hrs by sulforhodamine B assay; details: HL-60, 48 h, read-out: Activity; how it was run: as §1
HOP-92 [11] = assay: Growth inhibition of human HOP92 cells assessed as cell growth at 10 '-8 M after 48 hrs by sulforhodamine B assay; details: HOP-92, 48 h, read-out: Activity
LOX IMVI = assay: Growth inhibition of human LOXIMVI cells assessed as cell growth at 10 '-5 M after 48 hrs by sulforhodamine B assay; details: read-out: Activity
[12] = Growth inhibition of human EKVX cells assessed as growth inhibition at 10 uM after 48 hrs by sulforhodamine B assay; details: read-out: GI
HOP-92 [13] = assay: Growth inhibition of human HOP92 cells after 48 hrs by sulforhodamine B assay; details: HOP-92, 48 h; how it was run: as §3
786-0 = assay: Growth inhibition of human 786-0 cells assessed as cell growth at 10 '-7 M after 48 hrs by sulforhodamine B assay; details: 786-0, 48 h, read-out: Activity; how it was run: as §2
[14] = read-out: LD50 (the source's name)

SMILES: Cc1cc(=O)oc2cc(OCCn3c(C)nn(-c4ccc(Cl)cc4)c3=O)ccc12
- growth at 10 µM (SN12C [1]): 39%
- growth at 100 µM (HOP-92 [2]): 32%
- growth at 1 µM (HL-60(TB) [3]): 91%
- growth at 0.1 µM (OVCAR-5): 102%
- growth at 0.1 µM (T47D): 99%
- growth at 10 µM (IGROV-1): 61%
- growth at 0.1 µM (NCI-H23): 91%
- growth at 0.1 µM (MDA-MB-231): 88%
- inhibition of growth at 10 µM (HCT-15 [4]): 82.3%
- growth at 1 µM (HCT-15 [5]): 80%
- growth at 10 µM (CAKI-1): 54%
- growth at 10 µM (COLO 205): -14%
- CC50 (SNB-75): > 1000 nM
- GI50 [6]: 2820 nM
- TGI [6]: > 1000 nM
- CC50 [6, 14]: > 1000 nM
- growth at 100 µM (HCT-15 [7]): 25%
- inhibition of growth at 10 µM (SK-MEL-2): 96.5%
- inhibition of growth at 10 µM (KM12): 68.6%
- GI50 (A549): 6070 nM
- TGI (A549): > 1000 nM
- CC50 (A549; [14]): > 1000 nM
- growth at 1 µM [8]: 61%
- growth at 0.01 µM (SN12C [9]): 94%
- growth at 0.1 µM (HL-60(TB) [10]): 104%
- growth at 0.01 µM (HOP-92 [11]): 87%
- growth at 10 µM (LOX IMVI): 39%
- inhibition of growth at 10 µM [12]: 41.3%
- GI50 (HOP-92 [13]): 1610 nM
- TGI (HOP-92 [13]): > 1000 nM
- CC50 (HOP-92 [13]; [14]): > 1000 nM
- growth at 0.1 µM (786-0): 104%
